Bioassay records from PubChem BioAssay.
Only some compounds are listed: those with a hit (about 2.6% of all), similar ones and a draw of the others.
OX1R antag-1: antagonists of human orexin 1 receptor; CHO/OX1R cells, Fluo-8 calcium fluorescence, orexin A; actives 0.43% (n = 330,000); AID 434989; inhibition, % at 5 µM;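 active = inhibition above its plate's threshold, mean inhibition of all tested compounds on the plate plus 3 SD, cut at about 37% in these data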;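 note: 0% = orexin A challenge wells and 100% = SB-334867-A antagonist wells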
OXTR agonist: activates the human oxytocin receptor | P30559 | CHO-OTR cells, Fluo-8 calcium fluorescence; normalized: DMSO 0%, oxytocin 100% | activation, % at 3 µM | actives 0.32% (n = 320,000) | AID 2435;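 active = activation above the mean of all tested compounds plus 3 SD, cutoff set per screening run, cut at about 20% in these data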;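 note: peak over basal fluorescence ratio from a 100 s FLIPR kinetic read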
Target sequence (P30559 whole entry, looked up): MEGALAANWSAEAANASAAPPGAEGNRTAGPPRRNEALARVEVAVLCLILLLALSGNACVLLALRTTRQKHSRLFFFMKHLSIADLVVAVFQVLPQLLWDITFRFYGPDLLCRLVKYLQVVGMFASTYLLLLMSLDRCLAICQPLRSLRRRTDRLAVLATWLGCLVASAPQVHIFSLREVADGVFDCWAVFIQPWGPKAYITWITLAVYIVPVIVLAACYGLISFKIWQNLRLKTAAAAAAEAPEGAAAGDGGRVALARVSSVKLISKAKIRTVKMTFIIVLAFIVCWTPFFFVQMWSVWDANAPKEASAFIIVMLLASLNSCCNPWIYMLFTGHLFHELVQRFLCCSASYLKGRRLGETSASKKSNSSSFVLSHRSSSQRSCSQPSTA
OX1R antag-2: antagonists of human orexin 1 receptor (OX1R) | O43613 | OX1R-expressing cells, FRET antagonist read-out | inhibition, % at 6.6 µM | actives 1.8% (n = 330,000); in the data active = inhibition mostly above about 38%, no sharp cut-off; inactive = mostly below about 40%;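 note: 0% = agonist challenge alone and 100% = reference antagonist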
OXTR potentiate: potentiators of human oxytocin receptor; activation, % at 3 µM; CHO-OTR cells, Fluo-8 calcium fluorescence, potentiator mode; 0% = oxytocin EC15, 100% = EC100; AID 2445; actives 0.061% (n = 320,000);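 active = activation above that plate's cutoff, the mean activation of tested compounds plus 3 SD, cut at about 6.6% in these data, passing the limit was not always enough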;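 note: 100% uses oxytocin at 75 nM as the full agonist control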
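assay system = CHO-OTR cells, human receptor | schedule = compound 6 min at room temperature before oxytocin, 100 s read | detection = Fluo-8 intracellular calcium fluorescence, ex 470-495, em 515-575 nm | evaluation = normalized max/min fluorescence ratio, % activation | control set = EC15 oxytocin alone as 0%, 75 nM oxytocin (EC100) as 100%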
CHO parental Ca: counter-screen for OX1R antagonists: effect in parental CHO cells. inhibition, % at 5.6 µM. parental CHO-K1, ATP-induced calcium, Fluo-8 fluorescence. actives 0.63% (n = 330,000);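 active = inhibition above that plate's mean sample inhibition plus 3 SD, cut at about 26% in these data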;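 note: 0% = ATP-challenged DMSO wells and 100% = DMSO wells without ATP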
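Material – parental CHO cells · Reagent – ATP stimulus · Compound – single nominal dose of 5.6 µM per compound · Detection – Fluo-8 fluorescence · Read-out basis – percent inhibition of calcium signal · Controls – ATP-challenged DMSO wells low, unchallenged DMSO wells high · Repeats – no replicates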
V1aR counter: V1a receptor agonism, counter-screen for OXTR agonists | P37288 | CHO-V1R cells, Fluo-8 calcium fluorescence, agonist mode; 0% DMSO, 100% 3 nM vasopressin | activation, % at 3 µM | actives 0.25% (n = 320,000) | AID 2797;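 active = activation above the mean activation of all tested compounds plus 3 SD, per screening run, cut at about 20% in these data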;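 note: signal is peak over basal fluorescence ratio across a 100 second FLIPR read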
OX1R Fluo8 conf: confirmation of human orexin 1 receptor antagonists | CHO/OX1R cells, orexin A calcium Fluo-8 fluorescence | actives 38% (n = 1,100) | inhibition, % at 5 µM | AID 492963 | shares compounds with OX1R antag-1; in the data active = inhibition above about 29%;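 note: 0% = agonist challenge alone and 100% = reference antagonist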
CHO Ca triplic: counter-screen: parental CHO calcium response change, triplicate. shares compounds with OX1R antag-1. parental CHO-K1, ATP-induced calcium, Fluo-8 fluorescence. inhibition, % at 5.6 µM. actives 9.3% (n = 1,100);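 active = inhibition above a per-plate limit, the mean inhibition of that plate's test compounds plus 3 SD, cut at about 25% in these data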;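 note: 0% = ATP challenge with DMSO and 100% = DMSO without ATP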
OX1R HTRF confirm: confirmation of human orexin 1 receptor antagonists, HTRF format; shares compounds with OX1R antag-2; OX1R-expressing cells, HTRF antagonist assay; inhibition, % at 6.6 µM; actives 49% (n = 1,800); in the data active = inhibition above about 55%;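 note: CHO cells expressing OX1R stimulated with orexin A at about EC80; 0% = agonist challenge alone and 100% = reference antagonist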
CHO-K1 HTRF: counter-screen: parental CHO-K1 HTRF response; inhibition, % at 6.6 µM; shares compounds with OX1R antag-2; AID 493232; actives 48% (n = 1,800); parental CHO-K1 cells, HTRF counterscreen; in the data active = inhibition above about 17%;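 note: 0% = agonist challenge with vehicle and 100% = vehicle alone without agonist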
Numbers without * were called inactive.

How did O=C(Nc1ccc(F)cc1)C1CCCN1S(=O)(=O)c1ccc(Br)cc1 (stereo not given) do in these assays?
OX1R antag-1: 32; OXTR agonist: -2; OX1R antag-2: 81*; OXTR potentiate: 0; CHO parental Ca: -19; V1aR counter: 4; OX1R Fluo8 conf: 38*; CHO Ca triplic: -10; OX1R HTRF confirm: 89*; CHO-K1 HTRF: -4

What do the screens show for `O=C(COC(=O)COc1ccccc1)Nc1cccc([N+](=O)[O-])c1`?
OX1R antag-1: -9; OXTR agonist: 2; OX1R antag-2: 25; OXTR potentiate: -11; CHO parental Ca: -2; V1aR counter: 0

Results for COc1cccc(-c2cc(C(=O)Nc3ccccc3SC)no2)c1 ?
OX1R antag-1: 76*; OXTR agonist: -1; OX1R antag-2: 60*; OXTR potentiate: -6; CHO parental Ca: -18; V1aR counter: 1; OX1R Fluo8 conf: 71*; CHO Ca triplic: -7; OX1R HTRF confirm: 95*; CHO-K1 HTRF: 13

What do the screens show for `COc1ccc(NC(=O)CN(C)S(=O)(=O)c2ccc3[nH]c(=O)oc3c2)cc1`?
OX1R antag-1: 38; OXTR agonist: -1; OX1R antag-2: 56*; OXTR potentiate: -11; CHO parental Ca: -28; V1aR counter: 0; OX1R Fluo8 conf: 15; CHO Ca triplic: -3; OX1R HTRF confirm: 36; CHO-K1 HTRF: 7

What do the screens show for `COc1cccc(C(=O)/C=C/Nc2ccc(S(=O)(=O)Nc3cccc(C(C)=O)c3)cc2)c1`?
OX1R antag-1: 32; OXTR agonist: 5; OX1R antag-2: 50; OXTR potentiate: -18; CHO parental Ca: 16; V1aR counter: 5; OX1R Fluo8 conf: 25; CHO Ca triplic: 14

What do the screens show for `CC1(C)Cc2c(sc(NC(=O)C(=O)NCC3CCCO3)c2C(N)=O)CO1` (stereo not given)?
OX1R antag-1: -13; OXTR agonist: 0; OX1R antag-2: 13; OXTR potentiate: 1; CHO parental Ca: -10; V1aR counter: 1

Results for Cc1ccc(NS(=O)(=O)c2ccc(NC(=O)c3ccccc3C(=O)O)cc2)c(C)c1 ?
OX1R antag-1: -4; OXTR agonist: 0; OX1R antag-2: 18; OXTR potentiate: -1; CHO parental Ca: -6; V1aR counter: 1

Results for O=C(c1cccc(N2CCNC2=O)c1)N1CCCC(Nc2cccc(F)c2)C1 (stereo not given) ?
OX1R antag-1: 33; OXTR agonist: -1; OX1R antag-2: 98*; OXTR potentiate: -4; CHO parental Ca: -9; V1aR counter: 0; OX1R Fluo8 conf: 68*; CHO Ca triplic: -4; OX1R HTRF confirm: 71*; CHO-K1 HTRF: -31

How did COc1ccc(-n2nc3cc(C)c(N)c(Br)c3n2)cc1 do in these assays?
OX1R antag-1: 28; OXTR agonist: -2; OX1R antag-2: 92*; OXTR potentiate: -14; CHO parental Ca: -17; V1aR counter: -1; OX1R HTRF confirm: 41; CHO-K1 HTRF: 6

How did Cc1cc(N2CCN(c3ccc(F)cc3)CC2)nc(-c2ccccc2)n1 do in these assays?
OX1R antag-1: 37; OXTR agonist: -1; OX1R antag-2: 53; OXTR potentiate: -12; CHO parental Ca: -41; V1aR counter: 0; OX1R Fluo8 conf: -21; CHO Ca triplic: -12

What do the screens show for `CSC1=NSC2=NC(=O)/C(=C/c3coc4ccccc4c3=O)C(=N)N12`?
OX1R antag-1: 66*; OXTR agonist: 176*; OX1R antag-2: 78*; OXTR potentiate: -12; CHO parental Ca: 47; V1aR counter: 88*; OX1R Fluo8 conf: 27; CHO Ca triplic: 15; OX1R HTRF confirm: 39; CHO-K1 HTRF: -7
